Laboratory results from PubChem BioAssay AID624164 (Southern Research Specialized Biocontainment Screening …, 2012).
Active and inactive are the calls of the source.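 Rule for the calls: active = inhibition of 30% or more at any tested concentration; inactive = the rest.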

Target: Leucine aminopeptidase (Plasmodium falciparum (isolate 3D7)) (UniProt Q8IL11)
Assay: PFM17LAP inhibitors, dose response, selectivity assay for PFM1AAP inhibitor project, biochemical, QFRET, H-Leu-NHMec substrate, set 3 (AID 624164)
Settings: purified rPFM17LAP, H-Leu-NHMec fluorogenic cleavage
Procedure, shortened: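 System: purified recombinant P. falciparum M17 leucine aminopeptidase (rPFM17LAP). Input: enzyme 5 µg/mL. Also added: H-Leu-NHMec 0.1 mM. Dosing: ten twofold doses from 100 µM, 2% DMSO. Incubation: enzyme reaction with compound, 90 min at room temperature. Technique: fluorescence of released NHMec, excitation 370 nm, emission 460 nm. Benchmarks: no-enzyme background wells.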

Sequence of Leucine aminopeptidase (Plasmodium falciparum (isolate 3D7)) (Q8IL11 whole entry, looked up): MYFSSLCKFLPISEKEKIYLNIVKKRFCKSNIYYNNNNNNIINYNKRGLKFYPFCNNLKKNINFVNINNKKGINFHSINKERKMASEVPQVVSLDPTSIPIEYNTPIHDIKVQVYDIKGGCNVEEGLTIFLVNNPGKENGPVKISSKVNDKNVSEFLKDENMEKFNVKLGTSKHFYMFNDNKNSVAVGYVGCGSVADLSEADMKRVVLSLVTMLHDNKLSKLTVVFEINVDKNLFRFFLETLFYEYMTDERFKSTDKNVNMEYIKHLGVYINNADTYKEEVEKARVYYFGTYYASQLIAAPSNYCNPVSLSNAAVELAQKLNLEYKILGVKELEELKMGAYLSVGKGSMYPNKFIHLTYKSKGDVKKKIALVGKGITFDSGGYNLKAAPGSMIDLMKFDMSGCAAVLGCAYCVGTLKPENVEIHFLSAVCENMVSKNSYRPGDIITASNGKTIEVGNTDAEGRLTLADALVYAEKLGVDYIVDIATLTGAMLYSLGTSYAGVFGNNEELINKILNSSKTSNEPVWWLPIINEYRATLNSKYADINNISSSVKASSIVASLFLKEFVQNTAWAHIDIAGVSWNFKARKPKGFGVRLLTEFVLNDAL

Compound: O=C(Nc1ccc2c(c1)OCO2)C1CCN(S(=O)(=O)c2ccc(Br)cc2)CC1
- inhibition (at 100 µM (top of the series)): inactive

Compound: O=C(NCCc1ccc2c(c1)OCO2)C1CCN(S(=O)(=O)c2ccc(Cl)s2)CC1
- inhibition (at 100 µM (top of the series)): inactive

Compound: O=C(Nc1ccc2c(c1)OCO2)C1CCN(S(=O)(=O)c2ccc(Br)s2)CC1
- inhibition (at 100 µM (top of the series)): inactive

Compound: O=C(NCCc1ccc2c(c1)OCO2)C1CCN(S(=O)(=O)c2ccc(Br)cc2)CC1
- inhibition (at 100 µM (top of the series)): inactive

Compound: O=C(NCc1ccccc1F)C1CCN(S(=O)(=O)c2ccc(Br)cc2)CC1
- IC50: 82.3 µM

Compound: O=C(NCc1ccc2c(c1)OCO2)C1CCN(S(=O)(=O)c2sccc2Br)CC1
- inhibition (at 50 µM (top of the series)): inactive

Compound: O=C(Nc1ccc2c(c1)OCO2)C1CCN(S(=O)(=O)c2cc(Br)c(Br)s2)CC1
- inhibition (at 100 µM (top of the series)): inactive

Compound: O=C(Nc1ccc2c(c1)OCO2)C1CCN(S(=O)(=O)c2sccc2Br)CC1
- inhibition (at 100 µM (top of the series)): inactive

Compound: O=C(NCc1ccc(F)cc1)C1CCN(S(=O)(=O)c2cc(Br)c(Br)s2)CC1
- inhibition (at 100 µM (top of the series)): inactive

Compound: O=C(NCc1cccc(F)c1)C1CCN(S(=O)(=O)c2ccc(Br)s2)CC1
- IC50: 24.7 µM

Compound: O=C(NCc1ccccc1F)C1CCN(S(=O)(=O)c2ccc(Cl)s2)CC1
- IC50: 50 µM

Compound: O=C(NCCc1ccc2c(c1)OCO2)C1CCN(S(=O)(=O)c2sccc2Br)CC1
- inhibition (at 100 µM (top of the series)): inactive

Compound: O=C(NCCc1ccc2c(c1)OCO2)C1CCN(S(=O)(=O)c2ccc(Br)s2)CC1
- inhibition (at 100 µM (top of the series)): inactive

Compound: O=C(NCc1ccccc1F)C1CCN(S(=O)(=O)c2ccc(Br)s2)CC1
- IC50: 28.5 µM

Compound: O=C(NCc1ccc2c(c1)OCO2)C1CCN(S(=O)(=O)c2ccc(Cl)s2)CC1
- IC50: 35.4 µM

Compound: O=C(NCc1cccc(F)c1)C1CCN(S(=O)(=O)c2ccc(Cl)s2)CC1
- IC50: 50 µM

Compound: O=C(NCc1ccccc1F)C1CCN(S(=O)(=O)c2sccc2Br)CC1
- inhibition (at 100 µM (top of the series)): inactive

Compound: O=C(NCc1cccc(F)c1)C1CCN(S(=O)(=O)c2sccc2Br)CC1
- inhibition (at 100 µM (top of the series)): inactive

Compound: O=C(NCc1ccc2c(c1)OCO2)C1CCN(S(=O)(=O)c2ccc(Br)cc2)CC1
- inhibition (at 100 µM (top of the series)): inactive

Compound: O=C(NCc1ccccc1F)C1CCN(S(=O)(=O)c2cc(Br)c(Br)s2)CC1
- inhibition (at 100 µM (top of the series)): inactive

Compound: O=C(NCc1cccc(F)c1)C1CCN(S(=O)(=O)c2ccc(Br)cc2)CC1
- IC50: 50.6 µM

Compound: O=C(NCc1ccc2c(c1)OCO2)C1CCN(S(=O)(=O)c2cc(Br)c(Br)s2)CC1
- inhibition (at 100 µM (top of the series)): inactive

Compound: O=C(NCCc1ccc2c(c1)OCO2)C1CCN(S(=O)(=O)c2cc(Br)c(Br)s2)CC1
- inhibition (at 100 µM (top of the series)): inactive

Compound: O=C(NCc1ccc(F)cc1)C1CCN(S(=O)(=O)c2ccc(Cl)s2)CC1
- IC50: 43.6 µM

Compound: O=C(NCc1ccc(F)cc1)C1CCN(S(=O)(=O)c2sccc2Br)CC1
- inhibition (at 100 µM (top of the series)): inactive

Compound: O=C(NCc1cccc(F)c1)C1CCN(S(=O)(=O)c2cc(Br)c(Br)s2)CC1
- inhibition (at 100 µM (top of the series)): inactive

Compound: O=C(NCc1ccc(F)cc1)C1CCN(S(=O)(=O)c2ccc(Br)s2)CC1
- IC50: 44.3 µM

Compound: O=C(NCc1ccc(F)cc1)C1CCN(S(=O)(=O)c2ccc(Br)cc2)CC1
- inhibition (at 100 µM (top of the series)): inactive

Compound: O=C(Nc1ccc2c(c1)OCO2)C1CCN(S(=O)(=O)c2ccc(Cl)s2)CC1
- inhibition (at 100 µM (top of the series)): inactive

Compound: O=C(NCc1ccc2c(c1)OCO2)C1CCN(S(=O)(=O)c2ccc(Br)s2)CC1
- IC50: 16.4 µM
